Shown are actives, neighbours in structure and some others; about 3.1% of the full set was active somewhere.
PGC1a acetyl inh: modulators of PGC1a acetylation. inhibition, % at 15.6 µM. hit rate 0.17% among 350,000. U2OS PGC1a acetylation, AlphaScreen anti-acetyl-lysine; with virally co-expressed GCN5 acetyltransferase;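 active = every replicate shows inhibition of at least 40%; inconclusive = mean inhibition at least 40% but some replicate below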;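 note: 0% = neutral control wells and 100% = positive control wells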
HIV Env fusion: inhibitors of HIV Env-mediated cell fusion | HeLa-JRFL Env/CEM21 cell fusion, luciferase | inhibition, % at 12.3 µM | hit rate 1.1% among 360,000 | AID 651610;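 active = mean replicate inhibition score of at least 50 and every replicate individually at or above 50; inconclusive = only one of the two criteria met; inactive = mean below 50 and not all replicates reaching 50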;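 note: 0% = plate neutral controls and 100% = maraviroc near 300 nM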
FN deposition inh: fibronectin deposition inhibition | hit rate 0.086% among 350,000 | inhibition, % at 12.6 µM | AID 743247 | AH1F fibroblasts, Alexa488-fibronectin deposition fluorescence, overnight;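 active = mean inhibition across replicates of 30% or more, regardless of how many single replicates reach that level; inconclusive = mean under 30% yet at least half of replicates reach 30%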;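 note: positive control wells lacked labelled fibronectin entirely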
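Material: AH1F fibroblasts assembling fluorescent fibronectin matrix; amount: 10000 AH1F cells/well; medium: DMEM, 2% serum; reagent: Alexa488-fibronectin, 24 nM final in well; dosing: single compound dose, delivered by pin transfer; incubation: 1 h adhesion, overnight exposure; detection: fluorescence after three HBSS washes, excitation 485 nm, emission 525 nm; measure: fibronectin deposition inhibition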
FGF22 binding: shifts melting point of recombinant human FGF22; Q9HCT0; recombinant FGF22 thermal shift, SYPRO orange fluorescence; percent of sucrose octasulfate shift, DMSO zero; activity (Tm shift, normalised), % at 9.99 µM; hit rate 1.5% among 340,000; AID 651658;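 active = mean Tm shift, scaled 0 neutral to 100 positive control, at about 1.3% or above, every replicate too, limit read from the data; inconclusive = no clear call, values can overlap the other calls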
Target sequence (Q9HCT0 whole entry, looked up): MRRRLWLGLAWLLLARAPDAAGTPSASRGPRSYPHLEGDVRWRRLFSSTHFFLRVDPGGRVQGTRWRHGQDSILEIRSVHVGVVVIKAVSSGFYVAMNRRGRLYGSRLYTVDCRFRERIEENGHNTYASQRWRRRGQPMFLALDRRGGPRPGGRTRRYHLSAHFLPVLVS
EWS-Fli block: blocks EWS/Fli oncoprotein-driven transcription; A673 NR0B1-luciferase reporter, viability-normalised; hit rate 0.67% among 350,000; inhibition, % at 12.6 µM;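 active = mean inhibition of at least 50% after viability correction, with every replicate also passing that limit; inconclusive = mean reaches 50% but only one of two replicates passes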;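 note: firefly luciferase signal divided by Alamar Blue viability fluorescence both relative to DMSO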
PAX8 reporter: inhibitors of PAX8 transcriptional activity in RMG-I cells; RMG-I TPO-luciferase reporter, SteadyGlo, 24 h; inhibition, % at 12.6 µM; hit rate 1.2% among 360,000;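 active = mean replicate inhibition at least 60% with every replicate also reaching 60%; inconclusive = only one of the two criteria is met; inactive = mean below 60% and not all replicates reaching 60%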;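 note: luciferase light reporting Pax8 driven TPO promoter activity; plate controls were median of neutral control wells for no effect and mitoxantrone controls for full effect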
Active calls of the source: *; ? = inconclusive; · = no result given; [ ] = dose if it differs, or a comment.

SMILES | PGC1a acetyl inh | HIV Env fusion | FN deposition inh | FGF22 binding | EWS-Fli block | PAX8 reporter
COc1cc(NC(=O)c2cnc(NCc3ccccc3)nc2C)cc(OC)c1OC | -2 | 28 | 4 | 0 | 7 | 21
O=c1cc(-c2cccc(F)c2)[nH]c2ccccc12 | · | -140 | -8 | 0 | 66* | 57
CN1c2ccc(C#Cc3ccc(F)cc3)cc2[C@H]2[C@H](CCN2S(=O)(=O)c2ccccc2F)[C@@H]1CO | -2 | · | -13 | 0 | 7 | 3
CCCNC(=O)N1[C@H](C#N)[C@H](c2ccc(-c3cccc(OC)c3)cc2)[C@@H]1CO | -6 | 58*[16.7 µM] | · | 0 | 17 | 18
O=C(O)c1ccc(NC(=O)c2cn(-c3ccccc3)nc2-c2ccc(Br)cc2)cc1 | -6 | 12 | · | 1.6* | -9 | -7
CO[C@H]1CN(C)C(=O)c2cc(NC(C)=O)ccc2OC[C@H](C)N(C(=O)c2ccccc2F)C[C@@H]1C | -1 | · | 1 | 1 | -1 | ·
Cc1noc(C)c1S(=O)(=O)N(C)C[C@H]1Oc2ccc(NC(=O)C3CCCCC3)cc2CC(=O)N([C@@H](C)CO)C[C@H]1C | 7 | 6[16.7 µM] | · | 0 | 3 | ·
COc1ccccc1-c1ccc2c(c1)O[C@H](CN(C)C(=O)c1cccnc1)[C@H](C)CN([C@H](C)CO)S2(=O)=O | 8 | · | · | 0 | 6 | -4
Cc1cc(=O)c2ccccc2n1CC(=O)NCc1ccccc1 | 0 | · | · | · | · | ·
Cc1ccc(S(=O)(=O)Nc2ccc3c(c2)CC(=O)N([C@H](C)CO)C[C@H](C)[C@H](CN(C)S(=O)(=O)c2ccc(C)cc2)O3)cc1 | 6 | 90*[16.7 µM] | · | 0 | 1 | 7
C[C@@H]1CN([C@@H](C)CO)C(=O)Cc2cc(NC(=O)Cc3ccccc3)ccc2O[C@H]1CN(C)Cc1ccc(-c2ccccc2)cc1 | -1 | -26[16.7 µM] | · | 0 | 20 | 79*
Cn1c(C(=O)N2CCN(c3nc4ccccc4s3)CC2)cc2sccc21 | 4 | 71* | -3 | · | · | ·
COc1cc(C(=O)OCC(=O)Nc2sccc2C(N)=O)cc(OC)c1OC | · | 14 | 4 | 1 | 61* | 9
CCn1cc([N+](=O)[O-])c(C(=O)NCc2ccc3c(c2)OCO3)n1 | 42* | -6 | 0 | 0 | 2 | -3
Clc1ccc2c(c1)C(C1=NCCN1)c1ccccc1CS2 (centres undefined) | · | 113* | 6 | · | · | 20
Nc1c(C(=O)NCCc2ccccc2)nnn1Cc1ccc(Cl)cc1 | -4 | -12 | -2 | · | · | 12
CO[C@@H]1CN(C)C(=O)c2ccc(NC(=O)C3CCCC3)cc2OC[C@@H](C)NC[C@@H]1C | · | · | -9 | 0 | -8 | 1
C[C@H](CO)N1C[C@H](C)[C@@H](CN(C)S(=O)(=O)c2ccc(F)cc2)Oc2ccc(NC(=O)Nc3ccc(C(F)(F)F)cc3)cc2CC1=O | -10 | 101*[16.7 µM] | · | · | -6 | -31
O=C(CC(C(=O)c1ccccc1)c1ccccc1)c1ccccc1 (centres undefined) | · | 17 | 4 | 0 | -5 | ·
CN1C(=O)c2cc(NC(=O)C3CCCC3)ccc2OC[C@@H]2O[C@@H](CC(=O)NCC(F)(F)F)CC[C@H]21 | 0 | · | -7 | 0 | 2 | -3
COCC(=O)N1[C@H](C#N)[C@H](c2ccccc2-c2ccccc2)[C@H]1CO | 3 | · | -13 | 0 | -3 | 10
Cc1cc(C)n(C(=O)c2ccc([N+](=O)[O-])cc2N)n1 | 44* | -15 | 1 | 43* | 3 | -29
Cc1nnc(N2CCCC(C(=O)NCc3ccc(OC(C)C)cc3)C2)c2nn(-c3ccccc3)c(C)c12 (centres undefined) | -16 | 14 | -3 | 0 | · | 73*
COc1ccc(S(=O)(=O)Nc2ccc3c(c2)C(=O)N([C@H](C)CO)C[C@@H](C)[C@H](CN(C)S(=O)(=O)c2ccc(F)cc2)OCCCC[C@H](C)O3)cc1 | -21 | -34[16.7 µM] | · | 0 | 13 | 79*
C/C=C/c1ccc([C@H]2[C@@H](CO)N(C(=O)C3CCC3)C23CN(S(=O)(=O)CC)C3)cc1 | -7 | 11[16.7 µM] | · | · | 5 | 9
SMILES | PGC1a acetyl inh | HIV Env fusion | FN deposition inh | FGF22 binding | EWS-Fli block | PAX8 reporter
C[C@@H]1CN([C@H](C)CO)C(=O)CCCn2cc(nn2)CO[C@H]1CN(C)Cc1cccnc1 | -8 | -4[16.7 µM] | 8 | 0 | -10 | ·
COc1ccccc1Nc1cc2cc(Br)ccc2c(=O)[nH]1 | 14 | -112 | -9 | 0 | 21 | 18
Cc1ccc(O)c(NC(=S)NC(=O)/C=C/c2ccccc2)c1 | -7 | 10 | -3 | 0 | -3 | 15
C[C@@H]1CN([C@@H](C)CO)C(=O)c2cc(-c3ccc(F)cc3)cnc2O[C@@H]1CN(C)C(=O)c1ccccc1F | -1 | 2[16.7 µM] | -3 | 0 | -2 | ·
COc1ccc(CN(C)C[C@@H]2OCCCC[C@H](C)Oc3ccc(NS(=O)(=O)c4ccc(C)cc4)cc3C(=O)N([C@@H](C)CO)C[C@@H]2C)cc1 | 1 | -8[16.7 µM] | · | · | -4 | 18
C=CCC[C@H](Cc1ccc(F)cc1)C(=O)OC[C@@H](NC(=O)[C@@H](CC=C)CC(=O)N[C@@H](CO)Cc1ccccc1)C(C)(C)C | · | 14 | -4 | 6.2* | 11 | 108*
CCC(=O)Nc1ccc2c(c1)C(=O)N(C)[C@H]1CC[C@H](CC(=O)NC3CCCC3)O[C@H]1CO2 | -4 | 57*[16.7 µM] | -12 | 0 | -2 | -2
CCn1c(=O)cc(N2CCOCC2)[nH]c1=O | · | 11 | -8 | 43* | 9 | 17
O=C(N[C@@H]1C=C[C@@H](CC(=O)N2CCCCC2)O[C@H]1CO)c1cccc(F)c1 | 6 | -15[16.7 µM] | · | 0 | 5 | 1
O=C(c1c[nH]c2ccccc12)C(Cl)c1ccccc1 (centres undefined) | · | -154 | 3 | 0 | 28 | 81*
CCOc1cccc(-c2cc(C(=O)N3N=C(C)CC3(O)C(F)F)c3ccccc3n2)c1 (centres undefined) | · | 5 | 0 | 43* | -12 | 14
Clc1ccccc1OCc1nc(-c2ccncc2)no1 | 10 | -164 | -29 | · | · | ·
Cc1ccc(-c2cc(=O)c3cc(C)ccc3[nH]2)cc1 | · | -224 | 7 | 0 | 59* | -1
CC(C)NC(=O)Nc1ccc2c(c1)C(=O)N([C@H](C)CO)C[C@@H](C)[C@@H](CN(C)C)OCCCC[C@H](C)O2 | 5 | 16[16.7 µM] | 6 | 0 | · | -4
COc1ccc(-c2ccc3c(c2)[C@@H]2[C@@H](CCN2S(=O)(=O)c2ccc(F)cc2)[C@@H](CO)N3C)cc1 | -19 | · | -7 | · | 9 | 7
O=C1/C(=C\c2ccccc2)CCC/C1=C/c1ccccc1 | · | 42 | 0 | 0 | 1 | 10
COc1ccc(S(=O)(=O)N(C)C[C@H]2OCCCC[C@@H](C)Oc3ccc(NS(=O)(=O)c4c(C)noc4C)cc3C(=O)N([C@@H](C)CO)C[C@H]2C)cc1 | -11 | -10[16.7 µM] | 6 | -1 | 3 | 56
Cc1ccc(C(=O)OCc2ccc3c(c2)OCO3)cc1S(=O)(=O)N1CCCCC1 | -3 | 55* | · | · | · | ·
